“And” between values parts separate entries of the source, which are not always exact repeats. Equal values may be shown once. The source made the active and inactive calls. The rule behind the calls is not given here.
Tests used:
Acetylcholinesterase [1] = biological target: T1, Acetylcholinesterase (Homo sapiens, UniProt P22303); assay: Inhibition of human erythrocyte AChE at 10^-6 M using acetylthiocholine iodide as substrate peincubated for 5 mins followed by substrate addition by DTNB-reagent based Ellman's method relative to control; settings: dose 1.0 µM
T1 sequence (P22303 whole entry): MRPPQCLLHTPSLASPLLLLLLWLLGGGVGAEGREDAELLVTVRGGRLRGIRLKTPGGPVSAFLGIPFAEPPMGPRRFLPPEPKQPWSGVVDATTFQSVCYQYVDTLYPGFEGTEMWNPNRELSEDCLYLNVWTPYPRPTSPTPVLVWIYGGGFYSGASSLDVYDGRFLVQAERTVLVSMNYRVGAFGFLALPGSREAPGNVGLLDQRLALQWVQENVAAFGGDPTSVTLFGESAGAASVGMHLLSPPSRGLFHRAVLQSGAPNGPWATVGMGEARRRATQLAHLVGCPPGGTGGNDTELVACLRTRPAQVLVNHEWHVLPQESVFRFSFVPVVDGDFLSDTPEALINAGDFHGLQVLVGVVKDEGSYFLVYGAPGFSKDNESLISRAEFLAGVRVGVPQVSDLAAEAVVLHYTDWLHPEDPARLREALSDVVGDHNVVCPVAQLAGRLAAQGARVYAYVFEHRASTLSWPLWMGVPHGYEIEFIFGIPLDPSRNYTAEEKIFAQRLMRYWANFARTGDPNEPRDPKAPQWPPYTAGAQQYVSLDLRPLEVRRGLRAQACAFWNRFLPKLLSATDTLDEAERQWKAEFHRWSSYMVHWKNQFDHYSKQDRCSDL
Method in brief: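 Human erythrocyte AChE diluted in 20 mM HEPES pH 8 with 0.1% Triton X-100 (0.05 U final). Preincubated 5 min at 25 °C with compound and 0.3 mM DTNB in phosphate buffer pH 7.4. Reaction started with 1 mM acetylthiocholine iodide.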

Cholinesterase [2] = biological target: T2, Cholinesterase (Homo sapiens, UniProt P06276); assay: Inhibition of human BuChE at 10^-5 M using butyrylthiocholine iodide as substrate peincubated for 5 mins followed by substrate addition by DTNB-reagent based Ellman's method relative to control; settings: dose 10.0 µM
T2 sequence (P06276 whole entry): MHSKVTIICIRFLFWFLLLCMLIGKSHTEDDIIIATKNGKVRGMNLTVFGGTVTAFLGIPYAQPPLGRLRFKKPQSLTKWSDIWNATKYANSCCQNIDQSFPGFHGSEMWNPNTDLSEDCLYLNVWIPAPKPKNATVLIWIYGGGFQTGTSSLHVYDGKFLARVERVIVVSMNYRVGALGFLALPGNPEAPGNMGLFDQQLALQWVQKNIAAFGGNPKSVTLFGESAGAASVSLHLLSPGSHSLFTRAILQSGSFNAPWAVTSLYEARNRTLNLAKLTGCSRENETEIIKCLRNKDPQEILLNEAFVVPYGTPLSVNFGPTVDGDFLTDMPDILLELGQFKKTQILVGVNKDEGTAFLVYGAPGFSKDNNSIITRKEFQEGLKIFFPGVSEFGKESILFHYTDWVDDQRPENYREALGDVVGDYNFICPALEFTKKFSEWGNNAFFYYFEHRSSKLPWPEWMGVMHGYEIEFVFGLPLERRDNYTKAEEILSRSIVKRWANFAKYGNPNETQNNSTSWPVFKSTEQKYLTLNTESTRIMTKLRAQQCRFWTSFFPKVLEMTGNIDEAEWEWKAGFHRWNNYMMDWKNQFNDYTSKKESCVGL

Homo sapiens = species on record: Homo sapiens; assay: Selectivity index, ratio of IC50 for human BuChE to IC50 for human erythrocyte AChE
[3] = biological target: T3, 5-hydroxytryptamine receptor 6 (Homo sapiens, UniProt P50406); assay: Displacement of [3H]-LSD from human 5HT6 receptor expressed in HEK293 cell membrane at 10^-6 M measured after 60 mins relative to control; type: cell membranes; settings: dose 1.0 µM
T3 sequence (P50406 whole entry): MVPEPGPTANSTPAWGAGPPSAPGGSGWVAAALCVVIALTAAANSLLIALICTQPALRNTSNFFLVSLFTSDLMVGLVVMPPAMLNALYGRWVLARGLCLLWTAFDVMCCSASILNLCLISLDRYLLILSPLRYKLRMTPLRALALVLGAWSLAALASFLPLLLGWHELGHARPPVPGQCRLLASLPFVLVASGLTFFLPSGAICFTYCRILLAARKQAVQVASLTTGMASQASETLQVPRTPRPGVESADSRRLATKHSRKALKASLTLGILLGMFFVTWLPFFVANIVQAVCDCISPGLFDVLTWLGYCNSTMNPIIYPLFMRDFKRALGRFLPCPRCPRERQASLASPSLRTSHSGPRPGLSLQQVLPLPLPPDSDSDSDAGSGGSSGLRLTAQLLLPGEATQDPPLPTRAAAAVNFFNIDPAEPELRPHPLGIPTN
Method in brief: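 Membranes of HEK-293 cells transiently expressing human 5-HT6R (4 µg protein) incubated in duplicate for 60 min at 37 °C with 2.5 nM [3H]-LSD and drug at 10^-6 or 10^-8 M. Buffer was 25 mM Tris-HCl pH 7.4 with 0.5 mM EDTA. Filtered on GF/C and washed with ice-cold Tris buffer. Non-specific binding defined with 100 µM serotonin.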

[4] = biological target: T3, 5-hydroxytryptamine receptor 6; assay: Displacement of [3H]-LSD from human 5HT6 receptor expressed in HEK293 cell membrane at 10^-5 M measured after 60 mins relative to control; type: cell membranes; settings: dose 10.0 µM
[5] = biological target: Cholinesterase (Equus caballus) (UniProt P81908); assay: Mixed type inhibition of equine BuchE at 10 to 500 nM using varying levels of butyrylthiocholine iodide as substrate by Lineweaver-Burk plot analysis; settings: dose 10-500 nM
Cholinesterase (Equus caballus), sequence (P81908 whole entry): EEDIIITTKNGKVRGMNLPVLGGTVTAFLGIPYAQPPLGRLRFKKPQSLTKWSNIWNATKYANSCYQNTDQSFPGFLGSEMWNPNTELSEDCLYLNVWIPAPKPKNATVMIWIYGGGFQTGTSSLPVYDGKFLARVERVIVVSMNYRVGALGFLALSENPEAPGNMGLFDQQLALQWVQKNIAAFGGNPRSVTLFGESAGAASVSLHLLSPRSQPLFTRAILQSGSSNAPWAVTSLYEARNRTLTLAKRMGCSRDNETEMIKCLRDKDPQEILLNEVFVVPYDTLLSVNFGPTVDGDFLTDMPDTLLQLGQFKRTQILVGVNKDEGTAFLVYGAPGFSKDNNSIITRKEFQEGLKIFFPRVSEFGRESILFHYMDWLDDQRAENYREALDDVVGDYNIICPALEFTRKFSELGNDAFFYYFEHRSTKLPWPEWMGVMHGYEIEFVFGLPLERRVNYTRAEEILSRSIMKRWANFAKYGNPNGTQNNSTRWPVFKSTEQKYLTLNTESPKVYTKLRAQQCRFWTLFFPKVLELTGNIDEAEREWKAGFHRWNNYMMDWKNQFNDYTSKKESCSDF
Method in brief: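 Ellman method with equine BuChE. Butyrylthiocholine iodide varied from 0.1 to 1 mM, inhibitor at 10, 50, 100 and 500 nM. Double-reciprocal plots of 1/velocity versus 1/[substrate] used to assign the inhibition mode.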

Mus musculus [6] = assay: Reversal of scopolamine-induced working memory deficit in NMRI mouse assessed as increase in spontaneous alteration at 10 mg/kg, ip measured after 30 mins by Y-maze test; type: functional, organism-based
Method in brief: (§1)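 Compound 10 mg/kg ip in 0.9% NaCl given 30 min before test. Scopolamine 0.5 mg/kg or MK801 0.1 mg/kg given sc 20 min before test to induce the deficit. Mouse placed in a three-arm Y maze for a 5 min session; arm-entry sequence recorded by an observer to score spontaneous alternation. n = 9 per group.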

Mus musculus [7] = assay: Reversal of MK801-induced working memory deficit in NMRI mouse assessed as increase in spontaneous alteration at 10 mg/kg, ip measured after 30 mins by Y-maze test; type: functional, organism-based; method in brief: as §1
[8] = biological target: T3, 5-hydroxytryptamine receptor 6; assay: Antagonist activity at human 5HT6 receptor expressed in COS-7 cells assessed as inhibition of 5HT-induced cAMP accumulation preincubated for 7 mins followed by 5-HT addition and measured after 10 mins by HTRF assay relative to control; type: functional, cell-based; set-up: scale not given: the % may be the effect or the level left; settings: COS7, filed as antagonist
Method in brief: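 COS-7 cells grown in DMEM with 10% dialyzed FCS, transiently transfected by electroporation with HA-tagged 5-HT6R plasmid, seeded. 24 h later, ligands added at 37 °C for 7 min. Then 5-HT (5.10^-7 M final) plus RO-20-1724 (0.1 mM final) added for 10 min at 37 °C. Cells lysed in 0.1% Triton X-100 and cAMP read by HTRF. Log IC50 is mean ± SEM of three experiments.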

Acetylcholinesterase [9] = biological target: T1, Acetylcholinesterase; assay: Inhibition of human erythrocyte AChE using acetylthiocholine iodide as substrate peincubated for 5 mins followed by substrate addition by DTNB-reagent based Ellman's method
Cholinesterase [10] = biological target: T2, Cholinesterase; assay: Inhibition of human BuChE using butyrylthiocholine iodide as substrate peincubated for 5 mins followed by substrate addition by DTNB-reagent based Ellman's method
[11] = Stability of compound in PBS buffer at pH 7.4 assessed as equine BuChE mediated decarbamoylation of compound at 5 uM incubated for 24 hrs by HPLC-LC/MS analysis; type: physicochemical; settings: pH 7.4, 24 h
Method in brief: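 Compound (5 µM) incubated in PBS pH 7.4 at 25 °C with 250 U/mL BuChE, or without enzyme as control. After incubation, extracted with ethyl acetate, evaporated and taken up in acetonitrile. Analyzed by C18 reversed-phase HPLC (water/acetonitrile with 0.1% formic acid, detection 280 nm) and LC-MS.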

[12] = Toxicity of compound in ip dosed NMRI mouse assessed as mortality after 24 hrs; type: organism-based; settings: in vivo
Method in brief: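 Mice in groups of four given 1, 10 or 100 mg/kg ip in 0.9% NaCl. Behavioral and neurological signs scored by standardized observation at 30 min, 3 h and 24 h. Approximate LD50 from mortality at 24 h. Amphetamine 2 mg/kg and chlorpromazine 10 mg/kg served as references.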

[13] = Effect on spontaneous locomotory activity in NMRI mouse at 1 to 10 mg/kg, ip measured for 30 mins; type: ADME, organism-based; settings: in vivo, 0.5 h, dose 1-10 mg/kg
Method in brief: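 Mice dosed ip at 1, 3 or 10 mg/kg in 0.9% NaCl, 30 min before test; chlorpromazine 3 mg/kg as depressive reference. Locomotion counted as infrared beam breaks in individual cages of an actimeter over 30 min. n = 8 per group; analyzed by ANOVA.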

[14] = biological target: T3, 5-hydroxytryptamine receptor 6; assay: Displacement of [3H]-LSD from human 5HT6 receptor expressed in HEK293 cell membrane measured after 60 mins; type: cell membranes
[15] = biological target: T3, 5-hydroxytryptamine receptor 6; assay: Antagonist activity at human 5HT6 receptor expressed in COS-7 cells assessed as inhibition of 5HT-induced cAMP accumulation preincubated for 7 mins followed by 5-HT addition and measured after 10 mins by HTRF assay; type: functional, cell-based, COS7
Method in brief: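 COS-7 cells grown in DMEM with 10% dialyzed FCS, transiently transfected by electroporation with HA-tagged 5-HT6R plasmid, seeded. 24 h later, ligands added at 37 °C for 7 min. Cells lysed in 0.1% Triton X-100 and cAMP read by HTRF. Log IC50 is mean ± SEM of three experiments.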

CCN(C)C(=O)Oc1cccc(CNCCc2c[nH]c3cc(F)ccc23)c1 [listing 1 of 2 here]
inhibition (Acetylcholinesterase [1]): 9% and 5% | inhibition (Cholinesterase [2]): 93% and 97% | Ratio IC50 (Homo sapiens): 0.06 and 0.05 | inhibition [3]: 37% | inhibition ([3]; filed as antagonist): 53% | inhibition [4]: 24% and 32% | inhibition [5]: Active | Activity (Mus musculus [6]): Active | Activity (Mus musculus [7]): inactive

Oc1cccc(CNCCc2c[nH]c3cc(F)ccc23)c1 [listing 1 of 2 here]
inhibition (Acetylcholinesterase [1]): 8% and 2% | inhibition (Cholinesterase [2]): 11% and 8% | inhibition ([3]; filed as antagonist): 104% and 85% | inhibition [4]: 33% | inhibition ([4]; filed as antagonist): 48% | Activity [8]: 87.2% | Activity (Mus musculus [6]): inactive | Activity (Mus musculus [7]): Active

Fc1ccc2c(CCNCc3cccc(OCC(F)(F)C(F)F)c3)c[nH]c2c1
inhibition (Acetylcholinesterase [1]): 6% | inhibition ([3]; filed as antagonist): 106% | inhibition ([4]; filed as antagonist): 88% | Activity [8]: 101%

CCN(C)C(=O)Oc1cccc(CNCCc2c[nH]c3cc(F)ccc23)c1.O=C(O)/C=C/C(=O)O
IC50 (Acetylcholinesterase [9]): 17600 nM | IC50 (Cholinesterase [10]): 835 nM | Drug metabolism [11]: Metabolite_Detected | LD50 at 24 h [12]: > 100 mg/kg | Activity [13]: Non-Toxic

CCN(C)C(=O)Oc1cccc(CNCCc2c[nH]c3cc(F)ccc23)c1 [listing 2 of 2 here]
IC50 (Acetylcholinesterase [9]): 16500 nM | IC50 (Cholinesterase [10]): 927 nM

Fc1ccc2c(CCNCc3cccc(OCc4ccccc4)c3)c[nH]c2c1
inhibition (Acetylcholinesterase [1]): 4% | inhibition (Cholinesterase [2]): 2% | inhibition ([3]; filed as antagonist): 103% | inhibition [4]: 14%

Oc1cccc(CNCCc2c[nH]c3cc(F)ccc23)c1 [listing 2 of 2 here]
Ki [14]: 11.4 nM

O=C(O)/C=C/C(=O)O.Oc1cccc(CNCCc2c[nH]c3cc(F)ccc23)c1
Ki [14]: 4.3 nM | IC50 [15]: 2000 nM | LD50 at 24 h [12]: > 100 mg/kg | Activity [13]: Non-Toxic

C[C@]12N[C@H](Cc3ccccc31)c1ccccc12 [DIZOCILPINE]
IC50 (Cholinesterase [10]): 16000 nM

Reference: ChEMBL document CHEMBL4732122, “Pleiotropic prodrugs: Design of a dual butyrylcholinesterase inhibitor and 5-HT receptor antagonist with therapeutic interest in Alzheimer's disease” (Eur J Med Chem, 2021)
